pKd: −log10 of the molar value.
Target: Keap1/Nrf2 (Homo sapiens, UniProt Q14145)
Experiment: Inhibition of Nrf2 peptide (KKKKAFFAQLQLDEETGEFL) binding to Keap1 Kelch domain (321 to 609 residues) (unknown origin) assessed as dissociation constant by surface plasmon resonance based inhibition in solution assay
Format: protein assay
In short: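 Solution-competition SPR at 20 °C in HBS-P (10 mM HEPES, 150 mM NaCl, 0.05% Tween 20, 1.0 mM TCEP, pH 7.40), 10 µL/min. Nrf2 peptide amine-coupled to CM5 chip (400–600 RU). 25 nM Keap1 Kelch domain (aa321–609) preincubated with compound, injected; initial association slopes (5–15 s) vs compound-free controls give free Keap1. KD by nonlinear regression; mean ± SD of three measurements on distinct samples.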

Sequence of Keap1/Nrf2 (Q16236 whole entry, the tested form may be a part): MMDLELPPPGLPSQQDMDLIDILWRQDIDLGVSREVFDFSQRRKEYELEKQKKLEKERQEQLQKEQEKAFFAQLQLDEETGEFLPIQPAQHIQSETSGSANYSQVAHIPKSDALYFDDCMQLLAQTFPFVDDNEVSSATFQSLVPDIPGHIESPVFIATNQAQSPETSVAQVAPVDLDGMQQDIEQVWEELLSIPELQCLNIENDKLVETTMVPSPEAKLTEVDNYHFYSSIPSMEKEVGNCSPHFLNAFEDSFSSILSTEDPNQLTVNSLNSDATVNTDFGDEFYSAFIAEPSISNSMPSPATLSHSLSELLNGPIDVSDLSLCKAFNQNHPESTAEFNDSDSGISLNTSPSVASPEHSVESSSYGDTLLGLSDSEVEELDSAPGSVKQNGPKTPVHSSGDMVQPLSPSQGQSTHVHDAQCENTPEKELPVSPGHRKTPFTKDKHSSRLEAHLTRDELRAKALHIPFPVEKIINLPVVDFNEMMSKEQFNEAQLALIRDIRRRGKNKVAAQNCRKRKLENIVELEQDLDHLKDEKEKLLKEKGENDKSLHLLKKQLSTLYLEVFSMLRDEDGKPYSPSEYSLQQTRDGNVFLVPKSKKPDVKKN
Sequence of Keap1/Nrf2 (Q14145 whole entry, the tested form may be a part): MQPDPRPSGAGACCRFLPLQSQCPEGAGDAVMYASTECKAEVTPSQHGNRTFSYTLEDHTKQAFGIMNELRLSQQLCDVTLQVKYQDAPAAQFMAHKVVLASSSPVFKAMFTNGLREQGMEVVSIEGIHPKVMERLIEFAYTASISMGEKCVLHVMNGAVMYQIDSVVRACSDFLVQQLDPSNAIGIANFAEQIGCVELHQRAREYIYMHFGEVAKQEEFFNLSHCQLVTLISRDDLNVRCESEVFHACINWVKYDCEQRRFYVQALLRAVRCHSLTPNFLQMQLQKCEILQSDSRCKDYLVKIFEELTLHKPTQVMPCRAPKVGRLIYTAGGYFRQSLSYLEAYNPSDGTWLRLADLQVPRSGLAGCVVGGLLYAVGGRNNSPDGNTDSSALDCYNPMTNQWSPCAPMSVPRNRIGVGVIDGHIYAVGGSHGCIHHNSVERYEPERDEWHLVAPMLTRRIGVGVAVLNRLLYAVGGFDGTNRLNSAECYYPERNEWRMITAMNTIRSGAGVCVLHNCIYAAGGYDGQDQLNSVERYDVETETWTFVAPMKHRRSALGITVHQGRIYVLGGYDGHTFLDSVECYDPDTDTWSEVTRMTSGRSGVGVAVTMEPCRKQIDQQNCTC

Structure (SMILES)	pKd
COC(=O)[C@H]1CSCc2ccccc2C(=O)OC[C@@H](NC(=O)[C@@H]2C[C@@H](O)CN2C(C)=O)C(=O)N1	3.57
COC(=O)[C@H]1CSCc2ccccc2C(=O)OC[C@H](NC(=O)[C@@H]2CCCN2C(C)=O)C(=O)N1	< 3.30
CNC(=O)[C@H]1CSCc2ccccc2C(=O)OC[C@@H](NC(=O)[C@@H]2CCCN2C(C)=O)C(=O)N1	3.68
CC(=O)N1CCC[C@H]1C(=O)N[C@@H]1COC(=O)c2ccccc2CSC[C@H](C(=O)N(C)C)NC(=O)CNC1=O	< 3.30
CC(=O)N1CCC[C@H]1C(=O)N[C@@H]1CCOC(=O)c2ccccc2CSC[C@H](C(=O)N(C)C)NC1=O	< 3.30
COC(=O)[C@@H]1CSCc2ccccc2C(=O)OC[C@@H](NC(=O)[C@@H]2CCCN2C(C)=O)C(=O)N1	< 3.30
CSC[C@@H](NC(=O)[C@@H](COC(=O)c1ccccc1)NC(=O)[C@@H]1CCCN1C(C)=O)C(=O)N(C)C	3.39

More lines, now with the values ahead:

pKd	Structure (SMILES)
< 3.30	COC(=O)[C@@H]1CSCc2ccccc2C(=O)OC[C@H](NC(=O)[C@@H]2CCCN2C(C)=O)C(=O)N1
< 3.30	COC(=O)[C@H]1CSCc2ccccc2C(=O)OC[C@@H](NC(=O)[C@H]2CCCN2C(C)=O)C(=O)N1
3.63	COC(=O)[C@H]1CSCc2ccccc2C(=O)OC[C@@H](NC(=O)[C@@H]2CCCN2C(C)=O)C(=O)N1
< 3.30	CC(=O)N1CCC[C@H]1C(=O)N[C@@H]1COC(=O)c2ccccc2CSC[C@H](C(N)=O)NC1=O
< 3.30	CCN(CC)C(=O)[C@H]1CSCc2ccccc2C(=O)OC[C@@H](NC(=O)[C@@H]2CCCN2C(C)=O)C(=O)N1
